Values belong to the compound of their own block, whether it stands above or below them.
Key:
[1] = molecular target: T1, Cholecystokinin receptor type A (Homo sapiens, UniProt P32238); assay: Agonist activity at human CCK1 receptor assessed as increase in CCK8-induced calcium release incubated in dark for 30 mins followed by light incubation for 30 mins measured by FLIPR assay; format: functional
T1 sequence (P32238 whole entry): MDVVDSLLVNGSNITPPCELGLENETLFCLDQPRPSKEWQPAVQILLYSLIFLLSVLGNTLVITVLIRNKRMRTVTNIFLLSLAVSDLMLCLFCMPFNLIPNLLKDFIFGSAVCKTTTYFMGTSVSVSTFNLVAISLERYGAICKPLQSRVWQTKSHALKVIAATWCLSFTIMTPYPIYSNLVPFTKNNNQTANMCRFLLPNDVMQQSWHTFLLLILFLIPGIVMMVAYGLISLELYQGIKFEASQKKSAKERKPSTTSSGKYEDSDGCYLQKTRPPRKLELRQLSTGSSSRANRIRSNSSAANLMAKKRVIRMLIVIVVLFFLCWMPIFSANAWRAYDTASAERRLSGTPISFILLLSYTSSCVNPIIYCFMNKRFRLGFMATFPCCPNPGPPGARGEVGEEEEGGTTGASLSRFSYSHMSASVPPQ
How it was run: (§1)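 FLIPR functional assay in CHO cells expressing human CCK1R. Agonism expressed as % of the CCK-8 peptide response. Initial screen at 30 µM, with >30% counted as active. Actives then run as full dose–response. EC50 is the geometric mean of at least 2 independent experiments.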

[2] = molecular target: T2, Cholecystokinin receptor type A (Homo sapiens) (UniProt P32238); assay: Agonist activity at human CCK1 receptor assessed as increase in CCK8-induced calcium release incubated in dark for 30 mins followed by light incubation for 30 mins measured by FLIPR assay relative to CCK8; format: functional; how it was run: as §1
T2 sequence (whole entry): T1 sequence (P32238 whole entry)

[3] = Lipophilicity, log D of the compound at pH 7.4; format: physicochemical; settings: buffer, read-out: logD
[4] = molecular target: T1, Cholecystokinin receptor type A; assay: Displacement of [125I]-CCK-8 from human CCK1 receptor expressed in CHO cells after 90 mins by liquid scintillation counting
[5] = Free intrinsic clearance in human microsomes; format: ADME, Microsome
How it was run: (§2)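 Intrinsic clearance measured in human liver microsomes. The free value is corrected for microsomal binding.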

[6] = test system: Mus musculus; assay: Antiobesity in C57Bl/6J mouse assessed as reduction in gall bladder weight at 0.6 mg/kg, po measured after 1 hr relative to control; format: functional; set-up: scale not given: the % may be the effect or the level left
[7] = Drug excretion in Sprague-Dawley rat bile at 1 mg/kg, iv measured after 24 hrs; format: ADME, organism-based; set-up: dose 1 mg/kg, route intravenous; settings: read-out: Ae
How it was run: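 Bile-cannulated rats dosed iv at 1 mg/kg. Bile collected over 24 h and % of dose excreted into bile determined.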

[8] = test system: Rattus norvegicus; assay: Toxicity in Sprague-Dawley rat assessed as gastrointestinal side-effects at 2 to 6 mg/kg, po; format: organism-based; set-up: dose 2-6 mg/kg, route oral; settings: in vivo
How it was run: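 Diet-induced obese rats dosed orally at 2 and 6 mg/kg for 5 days and monitored for gastrointestinal side-effects.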

[9] = Bioavailability in Sprague-Dawley rat portal system; format: ADME, organism-based
[10] = fCmax in Sprague-Dawley rat portal system; format: ADME
[11] = Cmax in Sprague-Dawley rat plasma at 6 mg/kg, po; format: ADME, organism-based; set-up: dose 6 mg/kg, route oral
How it was run: (§3)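 Male Sprague–Dawley rats dosed iv or po. Oral doses given in SDD formulation. Plasma PK parameters reported as mean of n = 3 rats.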

[12] = Drug level in C57Bl/6J mouse bile at 0.6 mg/kg; format: ADME, organism-based; set-up: dose 0.6 mg/kg; settings: in vivo
[13] = test system: Blood; assay: Drug level in C57Bl/6J mouse blood at 0.6 mg/kg; format: ADME, organism-based; set-up: dose 0.6 mg/kg; settings: in vivo
[14] = test system: Mus musculus; assay: Antiobesity in C57Bl/6J mouse assessed as reduction in gall bladder weight at 0.2 mg/kg, po measured after 24 hr relative to control; format: functional; set-up: scale not given: the % may be the effect or the level left
[15] = test system: Mus musculus; assay: Antiobesity in C57Bl/6J mouse assessed as decrease in food intake at 0.2 mg/kg, po measured after 2 hr relative to control; format: functional; set-up: scale not given: the % may be the effect or the level left
How it was run: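 Mice fasted overnight, then refed. Compound given orally in SDD formulation at increasing doses. Food intake measured at 2 h against vehicle-treated mice. Minimally efficacious dose defined as significant inhibition (p <0.05).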

[16] = test system: Plasma; assay: Plasma clearance in Sprague-Dawley rat at 0.3 mg/kg, iv; format: ADME, organism-based; set-up: dose 0.3 mg/kg, route intravenous; settings: in vivo; how it was run: as §3
[17] = Oral bioavailability in Sprague-Dawley rat at 6 mg/kg; format: ADME, organism-based; settings: in vivo; how it was run: as §3
[18] = test system: Rattus norvegicus; assay: fCmax in Sprague-Dawley rat at 6 mg/kg, po; format: ADME, organism-based; set-up: dose 6 mg/kg, route oral; settings: in vivo; how it was run: as §3
[19] = Tmax in Sprague-Dawley rat at 6 mg/kg, po; format: ADME, organism-based; set-up: dose 6 mg/kg, route oral; settings: in vivo; how it was run: as §3
[20] = Volume of distribution at steady state in Sprague-Dawley rat at 0.3 mg/kg, iv; format: ADME, organism-based; set-up: dose 0.3 mg/kg, route intravenous; settings: in vivo, read-out: Vdss; how it was run: as §3
[21] = AUC (0 to last) in Sprague-Dawley rat at 0.3 mg/kg, iv; format: ADME, organism-based; set-up: time 0 - last, dose 0.3 mg/kg, route intravenous; settings: plasma; how it was run: as §3
[22] = AUC (0 to last) in Sprague-Dawley rat at 6 mg/kg, po; format: ADME, organism-based; set-up: dose 6 mg/kg, route oral, time 0 - last; settings: plasma; how it was run: as §3
[23] = Half life in Sprague-Dawley rat at 0.3 mg/kg, iv; format: ADME, organism-based; set-up: dose 0.3 mg/kg, route intravenous; settings: in vivo; how it was run: as §3
[24] = test system: Rattus norvegicus; assay: Antiobesity in diet-induced obese Sprague-Dawley rat assessed as decrease in body weight gain at 2 mg/kg, po measured after 5 days; format: functional; set-up: scale not given: the % may be the effect or the level left
[25] = test system: Rattus norvegicus; assay: Antiobesity in diet-induced obese Sprague-Dawley rat assessed as decrease in body weight gain at 6 mg/kg, po measured after 5 days; format: functional; set-up: scale not given: the % may be the effect or the level left
[26] = test system: Rattus norvegicus; assay: Antiobesity in diet-induced obese Sprague-Dawley rat assessed as decrease in food intake at 2 mg/kg, po measured after 5 days relative to control; format: functional; set-up: scale not given: the % may be the effect or the level left
[27] = test system: Rattus norvegicus; assay: Antiobesity in diet-induced obese Sprague-Dawley rat assessed as decrease in food intake at 6 mg/kg, po measured after 5 days relative to control; format: functional; set-up: scale not given: the % may be the effect or the level left
[28] = Intrinsic clearance in human microsomes; format: ADME, Microsome; how it was run: as §2

EC50 [1]: 12.9 nM
Efficacy [2]: 103%
logD [3]: 4.6
CL free [5]: 846 µL/min/mg
IC50 [4]: 36 nM
SMILES: O=C1[C@@H](Cc2n[nH]c3ccccc23)c2nnc(-c3ccccc3)n2-c2ccccc2N1CC(=O)N1CCCCC1Cc1ccccc1 (stereo partly specified)
Activity [6]: 91%
dose excreted at 24 h [7]: 0.32%

EC50 [1]: 669 nM
Efficacy [2]: 75%
logD [3]: 5.1
IC50 [4]: 87.6 nM
SMILES: Cc1cccc(CC2CCCCN2C(=O)CN2C(=O)[C@@H](Cc3n[nH]c4ccccc34)c3nnc(-c4ccccc4)n3-c3ccccc32)c1 (stereo partly specified)

bioavailability [9]: 0.56%
fCmax [10]: 0.063 nM
Cmax [11]: 0.46 ng/mL
Drug uptake [12]: Not Active
Drug uptake [13]: Not Active
Efficacy [2]: 89%
logD [3]: 5.6
CL free [5]: 2300 µL/min/mg
clearance [16]: 176 mL/min/kg
bioavailability [17]: 0.13%
fCmax [18]: 0.014 nM
Tmax [19]: 15 min
Vd [20]: 17.6 L/kg
AUC(0-t) [21]: 29 ng·h/mL
AUC(0-t) [22]: 0.74 ng·h/mL
half-life [23]: 122 min
SMILES: Cc1cc(C)cc(C[C@H]2CCCCN2C(=O)CN2C(=O)[C@@H](Cc3n[nH]c4ccccc34)c3nnc(-c4ccccc4)n3-c3ccccc32)c1
Activity [8]: Non-toxic
Activity [6]: 89%
Activity [14]: 19%
dose excreted at 24 h [7]: 0.044%
Activity [15]: 34%
Activity [24]: 22%
Activity [25]: 44%
Activity [26]: 19%
Activity [27]: 25%

EC50 [1]: 400 nM
Efficacy [2]: 78%
clearance [28]: > 300 µL/min/mg
IC50 [4]: 36.9 nM
SMILES: CCC1CCCCN1C(=O)CN1C(=O)C(Cc2c[nH]c3ccccc23)c2nnc(-c3ccccc3)n2-c2ccccc21 (mixture of isomers)

The remaining lines, values behind:

SMILES: CC(C)N(Cc1ccccc1)C(=O)CN1C(=O)[C@@H](Cc2n[nH]c3ccccc23)c2nnc(-c3ccccc3)n2-c2ccccc21
EC50 [1]: 380 nM
Efficacy [2]: 72%
logD [3]: 4.7
IC50 [4]: 38.1 nM

SMILES: COCCC1CCCCN1C(=O)CN1C(=O)C(Cc2c[nH]c3ccccc23)c2nnc(-c3ccccc3)n2-c2ccccc21 (mixture of isomers)
EC50 [1]: 52.5 nM
Efficacy [2]: 97%
clearance [28]: > 300 µL/min/mg
IC50 [4]: 49.3 nM

SMILES: O=C(CN1C(=O)C(Cc2c[nH]c3ccccc23)c2nnc(-c3ccccc3)n2-c2ccccc21)N1CCC(Cc2ccccc2)C1 (mixture of isomers)
EC50 [1]: 1310 nM
Efficacy [2]: 85%
clearance [28]: 148 µL/min/mg
IC50 [4]: 68.6 nM

SMILES: O=C1C(Cc2c[nH]c3ccccc23)c2nnc(-c3ccccc3)n2-c2ccccc2N1CC(=O)N1CCCC1Cc1ccccn1 (mixture of isomers)
EC50 [1]: 560 nM
Efficacy [2]: 86%
clearance [28]: 212 µL/min/mg
IC50 [4]: 373 nM
